Assay results collected from several papers.
Protocols differ between the studies behind these lines.
Target: Interleukin-1 receptor-associated kinase 4 (IRAK4, Homo sapiens, UniProt Q9NWZ3)
Sequence (Q9NWZ3 1-460, as in one of the studies): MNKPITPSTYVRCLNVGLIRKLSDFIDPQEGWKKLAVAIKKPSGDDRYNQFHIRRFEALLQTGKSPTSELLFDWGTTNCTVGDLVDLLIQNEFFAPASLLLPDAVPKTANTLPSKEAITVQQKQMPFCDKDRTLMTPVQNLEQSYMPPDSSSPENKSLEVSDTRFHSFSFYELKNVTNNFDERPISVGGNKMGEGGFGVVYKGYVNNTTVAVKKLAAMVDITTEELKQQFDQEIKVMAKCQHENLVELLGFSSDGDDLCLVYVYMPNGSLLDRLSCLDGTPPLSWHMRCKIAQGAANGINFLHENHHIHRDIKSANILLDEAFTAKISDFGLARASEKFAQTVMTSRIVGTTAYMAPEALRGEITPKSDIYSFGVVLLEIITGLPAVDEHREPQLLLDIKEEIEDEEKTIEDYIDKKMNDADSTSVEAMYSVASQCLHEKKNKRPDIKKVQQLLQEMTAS

SMILES | assay | conditions | remaining binding
O=C(NCCCC1CCCCC1)c1ccc(CNC(=O)c2cnn(-c3ccccc3)c2C(F)(F)F)cc1 | cell-free assay, competition with immobilised ligand | 0.1 µM | 100%
Cc1cnn2ncc(-c3ccnc(N(C)C)n3)c2c1 | binding | 1 µM | 100%
O=C1NC(c2ccccn2)Sc2ccccc21 (centres unmarked) | cell-free assay, competition with immobilised ligand | 1 µM | 100%
COc1cnc(Nc2cccc(S(N)(=O)=O)c2)nc1N1CCN(c2ccccc2)CC1 | binding, competition with immobilised ligand | 1 µM | 65%
c1cncc(-c2cccc(Nc3nccc(NC4CCCCC4)n3)c2)c1 | binding, competition with immobilised ligand | 10 µM | 34%
CCN1CCN(Cc2ccc(C(=O)Nc3ccc(C)c(Oc4ccc5c(c4)CC(=O)N5)c3)cc2C(F)(F)F)CC1 | binding, competition with immobilised ligand | 1 µM | 84%
O=C(O)[C@H]1[C@H](Cn2nnc3ccccc3c2=O)CC[C@@H]1C(=O)c1ccc(OCCC2CCOCC2)cc1 | cell-free assay, competition with immobilised ligand | 1 µM | 76%
O=C(c1ccc(Nc2ncc(Cl)c(-c3ccc(Cl)s3)n2)cc1)N1CCC(N2CCCC2)CC1 | binding, competition with immobilised ligand | 1 µM | 60%
CN(c1nccc(-c2cnn3ncccc23)n1)C1CC1 | binding | 1 µM | 100%
O=C(NCCCN1CCOCC1)c1ccc(Nc2ncc(Cl)c(-c3ccc(Cl)s3)n2)cc1 | binding, competition with immobilised ligand | 1 µM | 75%
O=C(Nc1ccc(Oc2ccc(F)cc2)cc1)N1CCc2ncccc2[C@H]1c1ccc(F)cc1 | cell-free assay, competition with immobilised ligand | 1 µM | 96%
O=C(NCC1CCOCC1)c1n[nH]cc1NC(=O)c1c(F)cccc1F | binding, competition with immobilised ligand | 1 µM | 100%
C[C@@H]1CCN(c2nccc(-c3cnn4ncccc34)n2)C1 | binding | 1 µM | 100%
COc1cnc(Nc2cccc(S(N)(=O)=O)c2)nc1N1CCN(c2ccccc2)C(=O)C1 | binding, competition with immobilised ligand | 1 µM | 88%
CN(C)c1ncc(F)c(-c2cnn3ncccc23)n1 | binding | 1 µM | 69%
CCS(=O)(=O)c1cc2cc(C[C@@](O)(CC(C)(C)c3ccc(F)cc3C(N)=O)C(F)(F)F)[nH]c2cn1 | cell-free assay, competition with immobilised ligand | 1 µM | 100%
c1cnn2ncc(-c3ccnc(N4CCC45COC5)n3)c2c1 | binding | 1 µM | 79%
Cc1cnc(Nc2ccc(C(=O)N3CCC(N4CCCC4)CC3)cc2)nc1-c1cc2ccccc2s1 | binding, competition with immobilised ligand | 1 µM | 45%
CN(CCCC(F)(F)F)c1nccc(-c2cnn3ncccc23)n1 | binding | 1 µM | 100%
CN([C@@H]1CCc2c(CC(=O)O)c3cc(S(C)(=O)=O)ccc3n2C1)S(=O)(=O)c1ccc(F)cc1 | cell-free assay, competition with immobilised ligand | 1 µM | 95%
